In ChEMBL document CHEMBL1158464, “Structure-activity relationships and cancer-cell selective toxicity of novel inhibitors of glioma-associated oncogene homologue 1 (Gli1) mediated transcription” (J Med Chem, 2009):
Calls of active or inactive are those of the source. The calls are words filed in the database; no cut-off is given here.

target: T1, Zinc finger protein GLI1 (Homo sapiens) (UniProt P08151); experiment: Inhibition of exogenously transfected human Gli1-mediated transcriptional activity in mouse C3H10T1/2 cells at 20 uM after 24 hrs by luciferase reporter gene assay; format: cell-based; settings: C3H 10T1/2
T1 sequence (whole entry): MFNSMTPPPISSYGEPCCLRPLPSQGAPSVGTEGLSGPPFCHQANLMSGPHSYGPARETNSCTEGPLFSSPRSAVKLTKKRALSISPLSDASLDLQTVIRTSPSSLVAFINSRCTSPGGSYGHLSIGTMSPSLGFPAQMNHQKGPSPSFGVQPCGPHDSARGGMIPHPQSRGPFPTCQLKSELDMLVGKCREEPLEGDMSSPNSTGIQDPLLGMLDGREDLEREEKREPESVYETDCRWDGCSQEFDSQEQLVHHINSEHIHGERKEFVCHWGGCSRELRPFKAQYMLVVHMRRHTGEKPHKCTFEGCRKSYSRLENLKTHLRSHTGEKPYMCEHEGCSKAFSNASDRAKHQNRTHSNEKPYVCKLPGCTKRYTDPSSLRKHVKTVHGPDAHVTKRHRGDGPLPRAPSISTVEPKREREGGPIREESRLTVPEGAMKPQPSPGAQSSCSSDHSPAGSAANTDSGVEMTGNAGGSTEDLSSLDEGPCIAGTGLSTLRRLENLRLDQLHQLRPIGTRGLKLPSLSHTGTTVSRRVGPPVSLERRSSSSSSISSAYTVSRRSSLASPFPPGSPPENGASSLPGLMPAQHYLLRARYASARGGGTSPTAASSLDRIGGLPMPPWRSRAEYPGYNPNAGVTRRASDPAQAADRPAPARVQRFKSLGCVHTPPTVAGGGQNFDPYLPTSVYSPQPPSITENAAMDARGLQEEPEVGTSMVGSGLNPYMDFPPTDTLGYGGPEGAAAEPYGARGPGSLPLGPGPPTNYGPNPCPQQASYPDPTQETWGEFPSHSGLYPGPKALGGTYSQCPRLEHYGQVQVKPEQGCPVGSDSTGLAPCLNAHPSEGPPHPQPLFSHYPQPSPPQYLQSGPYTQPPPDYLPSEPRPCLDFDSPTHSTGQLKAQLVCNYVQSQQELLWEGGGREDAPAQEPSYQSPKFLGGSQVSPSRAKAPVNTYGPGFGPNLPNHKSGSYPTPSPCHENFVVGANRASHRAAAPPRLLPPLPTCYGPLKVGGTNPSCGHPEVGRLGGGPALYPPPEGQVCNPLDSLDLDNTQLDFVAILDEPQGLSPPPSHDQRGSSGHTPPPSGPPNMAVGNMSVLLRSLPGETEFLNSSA
Outline: (§1)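 They were replated 18 h later, given compound or DMSO 6 h after plating, and exposed for 24 h at 37 °C, 5% CO2. Lysate was read by dual luciferase as firefly/Renilla, triplicate, DMSO = 0%. IC50 came from curve fitting.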

SMILES	inhibition
COc1ccc(CCNC(=O)[C@@H](C)c2cccc(C(=O)c3ccccc3)c2)cc1	Active
COc1ccc2cc([C@H](C)C(=O)NCCc3ccc(O)cc3)ccc2c1	Active
COc1cccc(CCNC(=O)[C@@H](C)c2cccc(C(=O)c3ccccc3)c2)c1	Active
COc1ccc(CCNC(=O)[C@@H](C)c2cccc(C(=O)c3ccccc3)c2)cc1O	Active
COc1ccccc1CCNC(=O)[C@@H](C)c1cccc(C(=O)c2ccccc2)c1	Active

Results, then the compound that gave them:

inhibition	SMILES
Active	C[C@H](C(=O)NCc1ccc(O)cc1)c1cccc(C(=O)c2ccccc2)c1
Active	C[C@H](COC(=O)Nc1ccc(O)cc1)c1cccc(C(=O)c2ccccc2)c1
Active	C[C@H](C(=O)NCCc1ccccc1O)c1cccc(C(=O)c2ccccc2)c1
Active	C[C@H](CNC(=O)CCc1ccc(O)cc1)c1cccc(C(=O)c2ccccc2)c1
Active	C[C@H](C(=O)Nc1ccc(O)cc1)c1cccc(C(=O)c2ccccc2)c1

target: T1, Zinc finger protein GLI1 (Homo sapiens); experiment: Inhibition of exogenously transfected human Gli1-mediated transcriptional activity in mouse C3H10T1/2 cells at 40 uM after 24 hrs by luciferase reporter gene assay; format: cell-based; settings: C3H 10T1/2; outline: as §1

SMILES	inhibition
COc1ccc(CCNC(=O)[C@@H](C)c2cccc(C(=O)c3ccccc3)c2)cc1	Active
COc1ccc2cc([C@H](C)C(=O)NCCc3ccc(O)cc3)ccc2c1	Active
COc1cccc(CCNC(=O)[C@@H](C)c2cccc(C(=O)c3ccccc3)c2)c1	Active
COc1ccc(CCNC(=O)[C@@H](C)c2cccc(C(=O)c3ccccc3)c2)cc1O	Active
COc1ccccc1CCNC(=O)[C@@H](C)c1cccc(C(=O)c2ccccc2)c1	Active

Second part, the compound after the results:

inhibition	SMILES
Active	C[C@H](C(=O)NCc1ccc(O)cc1)c1cccc(C(=O)c2ccccc2)c1
Active	C[C@H](COC(=O)Nc1ccc(O)cc1)c1cccc(C(=O)c2ccccc2)c1
Active	C[C@H](CNC(=O)CCc1ccc(O)cc1)c1cccc(C(=O)c2ccccc2)c1
Active	C[C@H](C(=O)Nc1ccc(O)cc1)c1cccc(C(=O)c2ccccc2)c1

system: SJRH30; experiment: Cytotoxicity against human Rh30 cells at 40 uM/well after 68 hrs by alamar blue assay; format: functional, cell-based; settings: not given
Outline: (§2)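 Cells plated in appropriate medium 24 h before compound. A 10 mM DMSO stock was diluted in EMEM to 160 µM (4×) and added in triplicate to a final 40 µM. Incubated 68 h at 37 °C, then Alamar Blue for 4 h at 37 °C. Fluorescence read at ex 510/em 590 nm. Viability taken relative to DMSO control wells.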

SMILES	Activity
COc1ccc(CCNC(=O)[C@@H](C)c2cccc(C(=O)c3ccccc3)c2)cc1	Active
C[C@H](C(=O)NCc1ccc(O)cc1)c1cccc(C(=O)c2ccccc2)c1	Active
COc1ccc2cc([C@H](C)C(=O)NCCc3ccc(O)cc3)ccc2c1	Active
COc1cccc(CCNC(=O)[C@@H](C)c2cccc(C(=O)c3ccccc3)c2)c1	Active
COc1ccc(CCNC(=O)[C@@H](C)c2cccc(C(=O)c3ccccc3)c2)cc1O	Active
C[C@H](COC(=O)Nc1ccc(O)cc1)c1cccc(C(=O)c2ccccc2)c1	Active
C[C@H](C(=O)NCCc1ccccc1O)c1cccc(C(=O)c2ccccc2)c1	Active
COc1ccccc1CCNC(=O)[C@@H](C)c1cccc(C(=O)c2ccccc2)c1	Active
C[C@H](CNC(=O)CCc1ccc(O)cc1)c1cccc(C(=O)c2ccccc2)c1	Active
C[C@H](C(=O)Nc1ccc(O)cc1)c1cccc(C(=O)c2ccccc2)c1	Active

system: MDA-MB-231; experiment: Cytotoxicity against human MDA-MB-231 cells at 40 uM/well after 68 hrs by alamar blue assay; format: functional, cell-based; settings: not given; outline: as §2

SMILES	Activity
COc1ccc(CCNC(=O)[C@@H](C)c2cccc(C(=O)c3ccccc3)c2)cc1	Active
C[C@H](C(=O)NCc1ccc(O)cc1)c1cccc(C(=O)c2ccccc2)c1	Active
COc1ccc2cc([C@H](C)C(=O)NCCc3ccc(O)cc3)ccc2c1	Active
COc1cccc(CCNC(=O)[C@@H](C)c2cccc(C(=O)c3ccccc3)c2)c1	Active
COc1ccc(CCNC(=O)[C@@H](C)c2cccc(C(=O)c3ccccc3)c2)cc1O	Active
C[C@H](COC(=O)Nc1ccc(O)cc1)c1cccc(C(=O)c2ccccc2)c1	Active
C[C@H](C(=O)NCCc1ccccc1O)c1cccc(C(=O)c2ccccc2)c1	Active
COc1ccccc1CCNC(=O)[C@@H](C)c1cccc(C(=O)c2ccccc2)c1	Active
C[C@H](CNC(=O)CCc1ccc(O)cc1)c1cccc(C(=O)c2ccccc2)c1	Active
C[C@H](C(=O)Nc1ccc(O)cc1)c1cccc(C(=O)c2ccccc2)c1	Active

system: Daoy; experiment: Cytotoxicity against human DaOY cells at 40 uM/well after 68 hrs by alamar blue assay; format: functional, cell-based; settings: not given; outline: as §2

SMILES	Activity
COc1ccc(CCNC(=O)[C@@H](C)c2cccc(C(=O)c3ccccc3)c2)cc1	Active
C[C@H](C(=O)NCc1ccc(O)cc1)c1cccc(C(=O)c2ccccc2)c1	Active
COc1ccc2cc([C@H](C)C(=O)NCCc3ccc(O)cc3)ccc2c1	Active
COc1cccc(CCNC(=O)[C@@H](C)c2cccc(C(=O)c3ccccc3)c2)c1	Active
COc1ccc(CCNC(=O)[C@@H](C)c2cccc(C(=O)c3ccccc3)c2)cc1O	Active
C[C@H](COC(=O)Nc1ccc(O)cc1)c1cccc(C(=O)c2ccccc2)c1	Active
C[C@H](C(=O)NCCc1ccccc1O)c1cccc(C(=O)c2ccccc2)c1	Active
COc1ccccc1CCNC(=O)[C@@H](C)c1cccc(C(=O)c2ccccc2)c1	Active
C[C@H](CNC(=O)CCc1ccc(O)cc1)c1cccc(C(=O)c2ccccc2)c1	Active
C[C@H](C(=O)Nc1ccc(O)cc1)c1cccc(C(=O)c2ccccc2)c1	Active

system: DU-145; experiment: Cytotoxicity against human DU145 cells at 40 uM/well after 68 hrs by alamar blue assay; format: functional, cell-based; settings: not given; outline: as §2

SMILES	Activity
COc1ccc(CCNC(=O)[C@@H](C)c2cccc(C(=O)c3ccccc3)c2)cc1	Active
C[C@H](C(=O)NCc1ccc(O)cc1)c1cccc(C(=O)c2ccccc2)c1	Active
COc1ccc2cc([C@H](C)C(=O)NCCc3ccc(O)cc3)ccc2c1	Active
COc1cccc(CCNC(=O)[C@@H](C)c2cccc(C(=O)c3ccccc3)c2)c1	Active
COc1ccc(CCNC(=O)[C@@H](C)c2cccc(C(=O)c3ccccc3)c2)cc1O	Active
C[C@H](COC(=O)Nc1ccc(O)cc1)c1cccc(C(=O)c2ccccc2)c1	Active
C[C@H](C(=O)NCCc1ccccc1O)c1cccc(C(=O)c2ccccc2)c1	Active
COc1ccccc1CCNC(=O)[C@@H](C)c1cccc(C(=O)c2ccccc2)c1	Active
C[C@H](CNC(=O)CCc1ccc(O)cc1)c1cccc(C(=O)c2ccccc2)c1	Active
C[C@H](C(=O)Nc1ccc(O)cc1)c1cccc(C(=O)c2ccccc2)c1	Active

system: Raji; experiment: Cytotoxicity against human Raji cells at 40 uM/well after 68 hrs by alamar blue assay; format: functional, cell-based; settings: not given; outline: as §2

SMILES	Activity
COc1ccc(CCNC(=O)[C@@H](C)c2cccc(C(=O)c3ccccc3)c2)cc1	Active
C[C@H](C(=O)NCc1ccc(O)cc1)c1cccc(C(=O)c2ccccc2)c1	Active
COc1ccc2cc([C@H](C)C(=O)NCCc3ccc(O)cc3)ccc2c1	Active
COc1cccc(CCNC(=O)[C@@H](C)c2cccc(C(=O)c3ccccc3)c2)c1	Active
COc1ccc(CCNC(=O)[C@@H](C)c2cccc(C(=O)c3ccccc3)c2)cc1O	Active
C[C@H](COC(=O)Nc1ccc(O)cc1)c1cccc(C(=O)c2ccccc2)c1	Active
C[C@H](C(=O)NCCc1ccccc1O)c1cccc(C(=O)c2ccccc2)c1	Active
COc1ccccc1CCNC(=O)[C@@H](C)c1cccc(C(=O)c2ccccc2)c1	Active
C[C@H](CNC(=O)CCc1ccc(O)cc1)c1cccc(C(=O)c2ccccc2)c1	Active
C[C@H](C(=O)Nc1ccc(O)cc1)c1cccc(C(=O)c2ccccc2)c1	Active

system: HepG2; experiment: Cytotoxicity against human HepG2 cells at 40 uM/well after 68 hrs by alamar blue assay; format: functional, cell-based; settings: not given; outline: as §2

SMILES	Activity
COc1ccc(CCNC(=O)[C@@H](C)c2cccc(C(=O)c3ccccc3)c2)cc1	inactive
C[C@H](C(=O)NCc1ccc(O)cc1)c1cccc(C(=O)c2ccccc2)c1	inactive
COc1ccc2cc([C@H](C)C(=O)NCCc3ccc(O)cc3)ccc2c1	inactive
COc1cccc(CCNC(=O)[C@@H](C)c2cccc(C(=O)c3ccccc3)c2)c1	inactive
COc1ccc(CCNC(=O)[C@@H](C)c2cccc(C(=O)c3ccccc3)c2)cc1O	inactive
C[C@H](COC(=O)Nc1ccc(O)cc1)c1cccc(C(=O)c2ccccc2)c1	inactive
C[C@H](C(=O)NCCc1ccccc1O)c1cccc(C(=O)c2ccccc2)c1	inactive
COc1ccccc1CCNC(=O)[C@@H](C)c1cccc(C(=O)c2ccccc2)c1	inactive
C[C@H](CNC(=O)CCc1ccc(O)cc1)c1cccc(C(=O)c2ccccc2)c1	inactive
C[C@H](C(=O)Nc1ccc(O)cc1)c1cccc(C(=O)c2ccccc2)c1	inactive

system: LN-229; experiment: Cytotoxicity against human LN229 cells at 40 uM/well after 68 hrs by alamar blue assay; format: functional, cell-based; settings: not given; outline: as §2

SMILES	Activity
COc1ccc(CCNC(=O)[C@@H](C)c2cccc(C(=O)c3ccccc3)c2)cc1	inactive
C[C@H](C(=O)NCc1ccc(O)cc1)c1cccc(C(=O)c2ccccc2)c1	inactive
COc1ccc2cc([C@H](C)C(=O)NCCc3ccc(O)cc3)ccc2c1	inactive
COc1cccc(CCNC(=O)[C@@H](C)c2cccc(C(=O)c3ccccc3)c2)c1	inactive
COc1ccc(CCNC(=O)[C@@H](C)c2cccc(C(=O)c3ccccc3)c2)cc1O	inactive
C[C@H](COC(=O)Nc1ccc(O)cc1)c1cccc(C(=O)c2ccccc2)c1	inactive
C[C@H](C(=O)NCCc1ccccc1O)c1cccc(C(=O)c2ccccc2)c1	inactive
COc1ccccc1CCNC(=O)[C@@H](C)c1cccc(C(=O)c2ccccc2)c1	inactive
C[C@H](CNC(=O)CCc1ccc(O)cc1)c1cccc(C(=O)c2ccccc2)c1	inactive
C[C@H](C(=O)Nc1ccc(O)cc1)c1cccc(C(=O)c2ccccc2)c1	inactive

system: BJ; experiment: Cytotoxicity against human TERT-immortalized human BJ cells at 40 uM/well after 68 hrs by alamar blue assay; format: cell-based; settings: not given; outline: as §2

SMILES	Activity
COc1ccc(CCNC(=O)[C@@H](C)c2cccc(C(=O)c3ccccc3)c2)cc1	Non-toxic
C[C@H](C(=O)NCc1ccc(O)cc1)c1cccc(C(=O)c2ccccc2)c1	Non-toxic
COc1ccc2cc([C@H](C)C(=O)NCCc3ccc(O)cc3)ccc2c1	Non-toxic
COc1cccc(CCNC(=O)[C@@H](C)c2cccc(C(=O)c3ccccc3)c2)c1	Non-toxic
COc1ccc(CCNC(=O)[C@@H](C)c2cccc(C(=O)c3ccccc3)c2)cc1O	Non-toxic
C[C@H](COC(=O)Nc1ccc(O)cc1)c1cccc(C(=O)c2ccccc2)c1	Non-toxic
C[C@H](C(=O)NCCc1ccccc1O)c1cccc(C(=O)c2ccccc2)c1	Non-toxic
COc1ccccc1CCNC(=O)[C@@H](C)c1cccc(C(=O)c2ccccc2)c1	Non-toxic
C[C@H](CNC(=O)CCc1ccc(O)cc1)c1cccc(C(=O)c2ccccc2)c1	Non-toxic
C[C@H](C(=O)Nc1ccc(O)cc1)c1cccc(C(=O)c2ccccc2)c1	Non-toxic
